The text below walks through data of publication PMC8176629 (European journal of medicinal chemistry, 2021).

Assay [1] relates to HIV-1NL4–3. In words: HIV-1/NL4–3 replication inhibition assay in MT-4 lymphocytes. Type of assay: cell-based. The settings on record: for activity compared with 4 (EC50 0.019 μM): HIV-1NL4–3 infected MT-4 cell lines. An outline of the steps:
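MT-4 cells infected with HIV-1 NL4-3 at MOI 0.01 in the presence of test compound. Culture supernatants were harvested on day 4 post-infection, and p24 antigen was measured by capture ELISA. IC50 was taken as the concentration that inhibits NL4-3 replication by 50%.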

Assay [2] has as its system HIV-1NL4–3. The following applies: cited from earlier work.
The next assay has as its system NL4–3/V370A. The following applies: most prevalent bevirimat-resistant polymorphism; cited from earlier work.
Setting [3] is: Human immunodeficiency virus 1, Lymphocyte, read-out: PIC50 (experimental).
Where [4] appears, read: Human immunodeficiency virus 1, MT4, 96 h.

Molecules are shown by their SMILES. Entries after “also recorded” stand apart in the source; their conditions may differ. Where two headings read alike, the source gives them in different places.

`C=C(C)[C@@H]1CC[C@]2(C(=O)N3CCN(C(=O)/C=C/c4ccc5c(c4)OCO5)CC3)CC[C@]3(C)[C@H](CC[C@@H]4[C@@]5(C)CC[C@H](OC(=O)CC(C)(C)C(=O)O)C(C)(C)[C@@H]5CC[C@]43C)[C@@H]12` [Compound 4]: the results for the IC50 in the assay on HIV-1NL4–3 [1] (setting [3]) and with HIV-1NL4–3 [1] (setting [4]) were 19.1 nM and 19 ± 5.4 nM, respectively. The “activity increase compared with 3 against NL4–3” value in the assay with HIV-1NL4–3 [2] is “three-fold”. Moreover, the “activity increase compared with 3 against NL4–3/V370A” value with NL4–3/V370A is recorded as 51 fold.

As for `C=C(C)[C@@H]1CC[C@]2(C(=O)N3CCN(C(=O)CCc4ccc5c(c4)OCO5)CC3)CC[C@]3(C)[C@H](CC[C@@H]4[C@@]5(C)CC[C@H](OC(=O)CC(C)(C)C(=O)O)C(C)(C)[C@@H]5CC[C@]43C)[C@@H]12` [Compound 13m, 4-(28-(4-(3-(Benzo[d] [1,3]dioxol-5-yl)propanoyl)piperazine-1-carbonyl)lup-20(29)-en-3b-oxy)-2,2-dimethyl-4-oxobutanoic acid], the “activity compared with 4 (EC50 0.019 μM)” value in the assay on HIV-1NL4–3 [1] is “improved or comparable activity; also recorded: improved or similar activity”.

On to `C=C(C)[C@@H]1CC[C@]2(C(=O)N3CCN(C(=O)/C=C/c4ccc(N(C)C)cc4)CC3)CC[C@]3(C)[C@H](CC[C@@H]4[C@@]5(C)CC[C@H](OC(=O)CC(C)(C)C(=O)O)C(C)(C)[C@@H]5CC[C@]43C)[C@@H]12` [Compound 9i, (E)-4-(28-(4-(3-(4-(dimethylamino)phenyl)acryloyl)piperazine-1-carbonyl)lup-20(29)-en-3β-oxy)-2,2-dimethyl-4-oxobutanoic acid], for which the “activity compared with 4 (EC50 0.019 μM)” value in the assay on HIV-1NL4–3 [1] is listed as “improved or comparable activity; also recorded: improved or similar activity”.

Take `C=C(C)[C@@H]1CC[C@]2(C(=O)N3CCN(C(=O)/C=C/c4ccc(O)c(O)c4)CC3)CC[C@]3(C)[C@H](CC[C@@H]4[C@@]5(C)CC[C@H](OC(=O)CC(C)(C)C(=O)O)C(C)(C)[C@@H]5CC[C@]43C)[C@@H]12` [Compound 10a]: the figures for the IC50 in the assay on HIV-1NL4–3 [1] (setting [3]) and in the assay on HIV-1NL4–3 [1] (setting [4]) were 28.2 nM and 28 ± 9.8 nM, respectively.

For `C=C(C)[C@@H]1CC[C@]2(C(=O)OCCCOC(=O)/C=C/c3ccc(OC)cc3)CC[C@]3(C)[C@H](CC[C@@H]4[C@@]5(C)CC[C@H](OC(=O)CC(C)(C)C(=O)O)C(C)(C)[C@@H]5CC[C@]43C)[C@@H]12` [Compound 20a], the “fold less potent than 9e” value in the assay with HIV-1NL4–3 [1] (compared with piperazine-linked 9e) was 11 fold.

Turning to `C=C(C)[C@@H]1CC[C@]2(C(=O)N3CCN(C(=O)/C=C/c4ccc(OCOC)c(OC)c4)CC3)CC[C@]3(C)[C@H](CC[C@@H]4[C@@]5(C)CC[C@H](OC(=O)CC(C)(C)C(=O)O)C(C)(C)[C@@H]5CC[C@]43C)[C@@H]12` [Compound 9t, (E)-4-(28-(4-(3-(3-methoxy-4-(methoxymethoxy)phenyl)acryloyl)piperazine-1-carbonyl)lup-20(29)-en-3β-oxy)-2,2-dimethyl-4-oxobutanoic acid], the “activity compared with 4 (EC50 0.019 μM)” value in the assay with HIV-1NL4–3 [1] is “improved or comparable activity; also recorded: improved or similar activity”.

Take `C=C(C)[C@@H]1CC[C@]2(C(=O)N3CCN(C(=O)/C=C/c4ccc(OCOC)c(OCOC)c4)CC3)CC[C@]3(C)[C@H](CC[C@@H]4[C@@]5(C)CC[C@H](OC(=O)CC(C)(C)C(=O)O)C(C)(C)[C@@H]5CC[C@]43C)[C@@H]12` [Compound 9r]: the IC50 is 50.1 nM in the assay on HIV-1NL4–3 [1] (setting [3]) and 50 ± 21 nM in the assay on HIV-1NL4–3 [1] (setting [4]).

As for `C=C(C)[C@@H]1CC[C@]2(C(=O)N3CCN(CCCCC(=O)N4CCN(C(=O)/C=C/c5ccc6c(c5)OCO6)CC4)CC3)CC[C@]3(C)[C@H](CC[C@@H]4[C@@]5(C)CC[C@H](OC(=O)CC(C)(C)C(=O)O)C(C)(C)[C@@H]5CC[C@]43C)[C@@H]12` [Compound 31], the IC50 in the assay with HIV-1NL4–3 [1] (setting [4]) was found to be 12 ± 4.1 nM.

In the case of `C=C(C)[C@@H]1CC[C@]2(C(=O)N3CCN(C(=O)/C=C/c4ccc(OC)c(OC)c4)CC3)CC[C@]3(C)[C@H](CC[C@@H]4[C@@]5(C)CC[C@H](OC(=O)CC(C)(C)C(=O)O)C(C)(C)[C@@H]5CC[C@]43C)[C@@H]12` [Compound 9b], the IC50 was 28.8 nM with HIV-1NL4–3 [1] (setting [3]) and 29 ± 9.3 nM with HIV-1NL4–3 [1] (setting [4]).

In the case of `C=C(C)[C@@H]1CC[C@]2(C(=O)O)CC[C@]3(C)[C@H](CC[C@@H]4[C@@]5(C)CC[C@H](OC(=O)CC(C)(C)C(=O)O)C(C)(C)[C@@H]5CC[C@]43C)[C@@H]12` [Compound 3, 3-O-(3′,3′-dimethylsuccinyl)betulinic acid, reference compound], the figures for the IC50 with HIV-1NL4–3 [1] (setting [3]) and in the assay with HIV-1NL4–3 [1] (setting [4]) were 64.6 nM and 65 ± 1.9 nM, respectively.

In the case of `C=C(C)[C@@H]1CC[C@]2(C(=O)N3CCN(CCCCC(=O)N4CCN(c5cc(NCc6ccccc6)ncn5)CC4)CC3)CC[C@]3(C)[C@H](CC[C@@H]4[C@@]5(C)CC[C@H](OC(=O)CC(C)(C)C(=O)O)C(C)(C)[C@@H]5CC[C@]43C)[C@@H]12` [Compound 32, 4-(28-(4-(5-(4-(6-(Benzylamino)pyrimidin-4-yl)piperazin-1-yl)-5-oxopentyl)piperazine-1-carbonyl)lup-20(29)-en-3β-oxy)-2,2-dimethyl-4-oxobutanoic acid], the “activity compared with 4 (EC50 0.019 μM)” value in the assay on HIV-1NL4–3 [1] is “improved or comparable activity; also recorded: improved or similar activity”.

In the case of `C=C(C)[C@@H]1CC[C@]2(C(=O)N3CCN(C(=O)/C=C/c4ccc(O)c(OC)c4)CC3)CC[C@]3(C)[C@H](CC[C@@H]4[C@@]5(C)CC[C@H](OC(=O)CC(C)(C)C(=O)O)C(C)(C)[C@@H]5CC[C@]43C)[C@@H]12` [Compound 10c, (E)-4-(28-(4-(3-(4-hydroxy-3-methoxyphenyl)acryloyl)piperazine-1-carbonyl)lup-20(29)-en-3β-oxy)-2,2-dimethyl-4-oxobutanoic acid], in the assay with HIV-1NL4–3 [1], the “activity compared with 4 (EC50 0.019 μM)” value is “improved or comparable activity; also recorded: improved or similar activity”.
